In ChEMBL document CHEMBL2062435, “Synthesis and in vitro antibacterial activity of gemifloxacin derivatives containing a substituted benzyloxime moiety” (2012):

System: Klebsiella pneumoniae
Assay: Antimicrobial activity against Klebsiella pneumoniae 10-2 after 18-24 hrs by two-fold serial dilution method
Format: functional
How it was run: (§1)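 Agar-medium twofold serial dilution against Gram-positive and Gram-negative strains; MIC taken as the lowest compound concentration giving complete inhibition of bacterial growth after incubation at 35 °C for 18-24 h.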

Q: For `COc1cc(Br)c(CO/N=C2\CN(c3nc4c(cc3F)c(=O)c(C(=O)O)cn4C3CC3)CC2CN)cc1OC.CS(=O)(=O)O` (racemic), which MIC is on record?
A: > 128 mg/L

System: Enterococcus faecalis
Assay: Antimicrobial activity against Enterococcus faecalis 10-6 after 18-24 hrs by two-fold serial dilution method
Format: functional
How it was run: as §1

Q: How did the MIC turn out when `COc1cc(Br)c(CO/N=C2\CN(c3nc4c(cc3F)c(=O)c(C(=O)O)cn4C3CC3)CC2CN)cc1OC.CS(=O)(=O)O` (racemic) was run?
A: 4 mg/L

System: Klebsiella pneumoniae
Assay: Antimicrobial activity against Klebsiella pneumoniae 10-3 after 18-24 hrs by two-fold serial dilution method
Format: functional
How it was run: as §1

Q: With `COc1cc(Br)c(CO/N=C2\CN(c3nc4c(cc3F)c(=O)c(C(=O)O)cn4C3CC3)CC2CN)cc1OC.CS(=O)(=O)O` (racemic) as the compound, how does the MIC read?
A: > 128 mg/L

System: Pseudomonas aeruginosa
Assay: Antimicrobial activity against extended spectrum beta-lactamases-producing Pseudomonas aeruginosa 10-15 after 18-24 hrs by two-fold serial dilution method
Format: functional
How it was run: as §1

Q: With `COc1cc(Br)c(CO/N=C2\CN(c3nc4c(cc3F)c(=O)c(C(=O)O)cn4C3CC3)CC2CN)cc1OC.CS(=O)(=O)O` (racemic) as the compound, how does the MIC read?
A: > 128 mg/L

System: Staphylococcus aureus
Assay: Antimicrobial activity against extended spectrum beta-lactamases-producing methicillin-resistant Staphylococcus aureus 10-15 after 18-24 hrs by two-fold serial dilution method
Format: functional
How it was run: (§2)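 Agar twofold serial dilution MIC against clinical isolates. MIC was taken as the lowest concentration giving complete inhibition of bacterial growth after incubation at 35 °C for 18-24 h.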

Q: Which MIC does the source give for `COc1cc(Br)c(CO/N=C2\CN(c3nc4c(cc3F)c(=O)c(C(=O)O)cn4C3CC3)CC2CN)cc1OC.CS(=O)(=O)O` (racemic) here?
A: 0.125 mg/L

System: Staphylococcus epidermidis
Assay: Antimicrobial activity against extended spectrum beta-lactamases-producing methicillin-resistant Staphylococcus epidermidis 10-13 after 18-24 hrs by two-fold serial dilution method
Format: functional
How it was run: as §2

Q: For `COc1cc(Br)c(CO/N=C2\CN(c3nc4c(cc3F)c(=O)c(C(=O)O)cn4C3CC3)CC2CN)cc1OC.CS(=O)(=O)O` (racemic), which MIC is on record?
A: 0.25 mg/L

System: Enterococcus faecalis
Assay: Antimicrobial activity against Enterococcus faecalis 10-7 after 18-24 hrs by two-fold serial dilution method
Format: functional
How it was run: as §1

Q: `COc1cc(Br)c(CO/N=C2\CN(c3nc4c(cc3F)c(=O)c(C(=O)O)cn4C3CC3)CC2CN)cc1OC.CS(=O)(=O)O` (racemic) was tested. Which MIC did it give?
A: 2 mg/L

System: Pseudomonas aeruginosa
Assay: Antimicrobial activity against extended spectrum beta-lactamases-producing Pseudomonas aeruginosa 10-5 after 18-24 hrs by two-fold serial dilution method
Format: functional
How it was run: as §1

Q: `COc1cc(Br)c(CO/N=C2\CN(c3nc4c(cc3F)c(=O)c(C(=O)O)cn4C3CC3)CC2CN)cc1OC.CS(=O)(=O)O` (racemic) was tested. Which MIC did it give?
A: > 128 mg/L

System: Staphylococcus epidermidis
Assay: Antimicrobial activity against extended spectrum beta-lactamases-producing methicillin-sensitive Staphylococcus epidermidis 10-13 after 18-24 hrs by two-fold serial dilution method
Format: functional
How it was run: as §1

Q: `COc1cc(Br)c(CO/N=C2\CN(c3nc4c(cc3F)c(=O)c(C(=O)O)cn4C3CC3)CC2CN)cc1OC.CS(=O)(=O)O` (racemic) was tested. Which MIC did it give?
A: 0.03 mg/L

System: Staphylococcus aureus
Assay: Antimicrobial activity against extended spectrum beta-lactamases-producing methicillin-sensitive Staphylococcus aureus 10-13 after 18-24 hrs by two-fold serial dilution method
Format: functional
How it was run: as §1

Q: How did the MIC turn out when `COc1cc(Br)c(CO/N=C2\CN(c3nc4c(cc3F)c(=O)c(C(=O)O)cn4C3CC3)CC2CN)cc1OC.CS(=O)(=O)O` (racemic) was run?
A: 0.03 mg/L

System: Staphylococcus epidermidis
Assay: Antimicrobial activity against extended spectrum beta-lactamases-producing methicillin-sensitive Staphylococcus epidermidis 10-15 after 18-24 hrs by two-fold serial dilution method
Format: functional
How it was run: as §1

Q: For `COc1cc(Br)c(CO/N=C2\CN(c3nc4c(cc3F)c(=O)c(C(=O)O)cn4C3CC3)CC2CN)cc1OC.CS(=O)(=O)O` (racemic), which MIC is on record?
A: 2 mg/L

System: Klebsiella pneumoniae
Assay: Antimicrobial activity against extended spectrum beta-lactamases-producing Klebsiella pneumoniae 10-2 after 18-24 hrs by two-fold serial dilution method
Format: functional
How it was run: as §1

Q: For `COc1cc(Br)c(CO/N=C2\CN(c3nc4c(cc3F)c(=O)c(C(=O)O)cn4C3CC3)CC2CN)cc1OC.CS(=O)(=O)O` (racemic), which MIC is on record?
A: > 128 mg/L

System: Klebsiella pneumoniae
Assay: Antimicrobial activity against Klebsiella pneumoniae 10-4 after 18-24 hrs by two-fold serial dilution method
Format: functional
How it was run: as §1

Q: How did the MIC turn out when `COc1cc(Br)c(CO/N=C2\CN(c3nc4c(cc3F)c(=O)c(C(=O)O)cn4C3CC3)CC2CN)cc1OC.CS(=O)(=O)O` (racemic) was run?
A: > 128 mg/L

System: Pseudomonas aeruginosa
Assay: Antimicrobial activity against Pseudomonas aeruginosa 10-12 after 18-24 hrs by two-fold serial dilution method
Format: functional
How it was run: as §1

Q: With `COc1cc(Br)c(CO/N=C2\CN(c3nc4c(cc3F)c(=O)c(C(=O)O)cn4C3CC3)CC2CN)cc1OC.CS(=O)(=O)O` (racemic) as the compound, how does the MIC read?
A: > 128 mg/L

System: Escherichia coli
Assay: Antimicrobial activity against Escherichia coli 10-3 after 18-24 hrs by two-fold serial dilution method
Format: functional
How it was run: as §1

Q: With `COc1cc(Br)c(CO/N=C2\CN(c3nc4c(cc3F)c(=O)c(C(=O)O)cn4C3CC3)CC2CN)cc1OC.CS(=O)(=O)O` (racemic) as the compound, how does the MIC read?
A: > 128 mg/L

System: Klebsiella pneumoniae
Assay: Antimicrobial activity against extended spectrum beta-lactamases-producing Klebsiella pneumoniae 10-1 after 18-24 hrs by two-fold serial dilution method
Format: functional
How it was run: as §1

Q: `COc1cc(Br)c(CO/N=C2\CN(c3nc4c(cc3F)c(=O)c(C(=O)O)cn4C3CC3)CC2CN)cc1OC.CS(=O)(=O)O` (racemic) was tested. Which MIC did it give?
A: > 128 mg/L

System: Streptococcus pneumoniae
Assay: Antimicrobial activity against extended spectrum beta-lactamases-producing Streptococcus pneumoniae 10-4 after 18-24 hrs by two-fold serial dilution method
Format: functional
How it was run: as §1

Q: With `COc1cc(Br)c(CO/N=C2\CN(c3nc4c(cc3F)c(=O)c(C(=O)O)cn4C3CC3)CC2CN)cc1OC.CS(=O)(=O)O` (racemic) as the compound, how does the MIC read?
A: 0.125 mg/L

System: Escherichia coli
Assay: Antimicrobial activity against Escherichia coli 10-1 after 18-24 hrs by two-fold serial dilution method
Format: functional
How it was run: as §1

Q: How did the MIC turn out when `COc1cc(Br)c(CO/N=C2\CN(c3nc4c(cc3F)c(=O)c(C(=O)O)cn4C3CC3)CC2CN)cc1OC.CS(=O)(=O)O` (racemic) was run?
A: > 128 mg/L
